CAL PDZ FP-1: untagged CAL PDZ binding inhibitors, primary screen, biochemical, fluorescence polarization, HTS; AID 602252, 2012; Golgi-associated PDZ and coiled-coil motif-containing protein (Homo sapiens), Q9HD26; purified CAL PDZ, TMR-peptide fluorescence polarization, 1 h; inhibition, % at 24.9 µM; 0.92% of 300,000 active;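 active = mean inhibition of at least 30% with at least half of replicates also reaching 30%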;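 note: 0% = DMSO neutral control and 100% = excess unlabeled competitor peptide PRC23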
APOBEC3A inh: APOBEC3A ssDNA deaminase inhibitors, primary screen, selectivity assay for APOBEC3G inhibitor project, biochemical, FAM/TAMRA oligo cleavage fluorescence; AID 493011, 2011; recombinant A3A, FAM/TAMRA ssDNA deamination fluorescence; inhibition, % at 20 µM; 0.41% of 330,000 active;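 active = at least 40% inhibition at 20 µM here, with at most 30% in a related deaminase screen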;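 note: plate controls were A3A with DMSO for no effect and wells lacking A3A enzyme for full effect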
A3G deaminase: APOBEC3G DNA deaminase inhibitors, primary screen, biochemical, fluorescence, single-stranded DNA substrate, uHTS; DNA dC->dU-editing enzyme APOBEC-3G (Homo sapiens), Q9HC16; recombinant A3G, ssDNA deamination FAM/TAMRA fluorescence; inhibition, % at 20 µM; 0.28% of 330,000 active;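 active = inhibition of at least 40% at 20 µM, with no more than 30% in the related APOBEC3A deaminase screen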;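 note: plate controls were DMSO wells with A3G for no effect and wells lacking A3G enzyme for full effect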
C-LANA FP: inhibitors of KSHV C-LANA binding to DNA, primary screen, biochemical, fluorescence polarization, FAM-LBS DNA, MBP-C-LANA, single point | inhibition, % at 9 µM | AID 504423, 2011 | 0.078% of 340,000 active;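 active = highest replicate inhibition at or above 60% at 9 µM, even if other replicates fall short; inactive = all replicates below 60% inhibition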;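 note: 0% = neutral control wells and 100% = 4 µM acridine orange control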
CAL PDZ FP-2: CAL PDZ peptide-binding inhibitors, primary screen, biochemical, fluorescence polarization, Cer-tagged CAL PDZ, HTS | inhibition, % at 20 µM | AID 504414, 2011 | purified CAL PDZ, TMR-peptide fluorescence polarization, 1 h | 0.02% of 330,000 active;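 active = highest replicate inhibition of at least 40%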;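 note: plate controls were DMSO neutral control wells for no effect and unlabeled competitor peptide control wells for full effect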
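System: tagged CAL PDZ domain. Schedule: 1 h room-temperature incubation prior to read. Signal: fluorescence polarization (mP). Measure: percent inhibition from loss of millipolarization.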
Keap1-Nrf2 PPI: Keap1-Nrf2 protein-protein interaction inhibitors, primary screen, biochemical, fluorescence polarization, single point; Keap1 Kelch-Nrf2 peptide fluorescence polarization, 1536-well; inhibition, % at 9.4 µM; 0.15% of 340,000 active; in the data active = inhibition above about 12%;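 note: human Keap1 Kelch domain with fluorescein labeled Nrf2 9mer peptide probe; 0% = neutral control wells and 100% = peptide positive control; higher means more block of Keap1 binding to Nrf2 peptide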
Target sequence (Q14145 whole entry, looked up, the tested form may be a part): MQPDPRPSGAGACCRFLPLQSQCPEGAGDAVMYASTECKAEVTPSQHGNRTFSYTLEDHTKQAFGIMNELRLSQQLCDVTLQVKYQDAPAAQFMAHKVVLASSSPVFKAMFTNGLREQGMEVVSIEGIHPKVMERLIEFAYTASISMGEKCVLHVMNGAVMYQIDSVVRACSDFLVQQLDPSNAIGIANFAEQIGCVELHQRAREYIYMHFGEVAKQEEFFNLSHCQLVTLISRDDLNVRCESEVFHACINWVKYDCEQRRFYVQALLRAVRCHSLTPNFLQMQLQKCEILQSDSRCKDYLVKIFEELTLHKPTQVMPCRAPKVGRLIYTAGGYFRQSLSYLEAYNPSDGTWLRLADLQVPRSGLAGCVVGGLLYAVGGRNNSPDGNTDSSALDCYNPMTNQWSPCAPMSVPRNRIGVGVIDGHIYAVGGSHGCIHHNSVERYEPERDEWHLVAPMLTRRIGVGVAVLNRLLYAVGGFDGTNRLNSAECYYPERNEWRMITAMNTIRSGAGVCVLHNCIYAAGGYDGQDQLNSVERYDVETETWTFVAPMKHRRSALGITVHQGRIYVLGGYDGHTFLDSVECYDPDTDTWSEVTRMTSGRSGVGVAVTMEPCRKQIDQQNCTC
A3A conf: APOBEC3A deaminase inhibitors, retest, confirmation, selectivity assay for APOBEC3G inhibitor project, biochemical, single concentration, fluorescence readout; recombinant A3A, ssDNA deaminase UDG fluorescence assay; 63% of 1,400 active; inhibition, % at 20 µM; shares compounds with APOBEC3A inh; AID 493151, 2011;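 active = inhibition reaching a set limit, 80% of the first screen's cutoff, at 20 µM in any replicate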;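 note: plate controls were DMSO wells with A3A for no effect and wells lacking A3A enzyme for full effect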
UDG A3A counter: E. coli UDG inhibitors, confirmation, counter-screen for APOBEC3A inhibitor project, biochemical, single concentration, fluorescence, FAM/TAMRA oligo; shares compounds with APOBEC3A inh; UDG counterscreen, FAM/TAMRA uracil oligo fluorescence; inhibition, % at 20 µM; 1,000 tested, under 10 active; call rule not given here
APOBEC3G confirm: APOBEC3G deaminase inhibitor retest, confirmation, biochemical, fluorescence, single-stranded DNA substrate, single concentration. recombinant A3G ssDNA deaminase, UDG/FAM-TAMRA fluorescence. shares compounds with A3G deaminase. AID 493152, 2011. inhibition, % at 20 µM. 72% of 890 active;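 active = inhibition reaching a set limit in any replicate at 20 µM, the limit being 80% of the first screen's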
Numbers without * were called inactive; / = no result given. Rows were chosen to be rich in hits. Some 1.7% of all compounds tested hit in one or more screens of this group.

SMILES | CAL PDZ FP-1 | APOBEC3A inh | A3G deaminase | C-LANA FP | CAL PDZ FP-2 | Keap1-Nrf2 PPI | A3A conf | others
CCOP(=O)(Nc1ccc2c(c1)C(=NNC(N)=S)c1ccccc1-2)OCC | -3.9 | / | / | 1.2 | -1.7 | -2.7 | /
Cc1ccc(CN2CCC3CCC(C3)C2)c(O)c1 (stereo not given) | 2.7 | / | / | 3.5 | -0.8 | -0.3 | /
C[N+]1(C)C2CCC1CC(OC(=O)c1ccccc1)C2 (stereo not given) | 11.2 | 50.5* | 16.8 | -0.8 | -1.7 | 1.9 | 67.0* | UDG A3A counter=1.3
C[N+]1(C)C2CCC1CC(OC(=O)C(CO)c1ccccc1)C2 (stereo not given) | -2.6 | 67.6* | 17.0 | 0.7 | -2.8 | -2.9 | 73.9* | UDG A3A counter=-3.5
COc1ccc(-n2c(C)cc(C(=O)C[N+]34CCN(CC3)CC4)c2C)cc1 | -1.6 | 59.5* | 9.7 | -1.1 | 0.5 | -2.5 | 70.3* | UDG A3A counter=1.6
COc1cc2c(cc1OC)-c1c(OC)c(OC)cc3c1[C@H](C2)[N+](C)(C)CC3 | 4.4 | 83.1* | 23.3 | -4.5 | 0.0 | 3.5 | 71.0* | UDG A3A counter=-1.3
CCOc1c(P(=S)(N(C)C)N(C)C)c(C)nn1-c1ccccc1 | -6.9 | 42.1* | 5.3 | 1.9 | -0.5 | -3.0 | 4.1
C[N+]1(C)[C@@H]2CC[C@H]1CC(OC(=O)C(CO)c1ccccc1)C2 (stereo not given in full) | -0.2 | -0.4 | -1.8 | -3.0 | -0.2 | -5.6 | /
CN1C(=O)NC(=O)/C(=C/c2ccc([N+](=O)[O-])o2)C1=O | / | 66.3 | 31.3 | / | / | / | /
O=c1[nH]c(=S)n(C2CC2)c(O)c1/C=N/Nc1cccc2ccccc12 | -1.3 | 1.9 | 55.0* | 1.0 | -2.0 | -6.2 | / | APOBEC3G confirm=2.1
O=c1[nH]c(=O)n(CCC2=CCCCC2)c(O)c1/C=N/Nc1cccc2ccccc12 | 1.7 | 1.9 | 41.5* | 0.0 | -4.1 | -6.6 | / | APOBEC3G confirm=26.6
O=C(NCCCn1ccnc1)C(Cl)(Cl)Cl | 2.7 | 4.0 | 43.8* | 1.6 | -0.3 | 1.4 | / | APOBEC3G confirm=-1.2
c1cncc(CNCCN2CCNCC2)c1 | 1.2 | / | / | / | 0.5 | 2.1 | /
CN1C2CCC1CC(OC(=O)c1ccc(Cl)cc1)C2 (stereo not given) | -5.9 | -5.0 | -6.9 | 2.8 | / | 1.3 | /
CCC(C)n1c(O)c(/C=N/Nc2ccccc2)c(=O)[nH]c1=S (stereo not given) | 15.6 | 0.6 | 48.8* | 0.4 | -1.4 | -0.9 | / | APOBEC3G confirm=9.2
CN1C(=O)NC(=O)/C(=C\c2ccc([N+](=O)[O-])o2)C1=O | 5.9 | 65.2* | 26.2 | 19.3 | 0.1 | 6.0 | 54.5*
Cc1cc(C(=O)CN2CCCC2)c(C)n1-c1ccc(F)cc1 | -1.9 | 4.6 | 0.9 | -3.8 | -0.5 | -2.2 | /
O=c1[nH]c(=O)n(CCC2=CCCCC2)c(O)c1/C=N/Nc1ccccc1 | -2.8 | 0.6 | 21.9 | 2.5 | -1.1 | -4.6 | /

Screens (PubChem BioAssay)
